The record followed here is ChEMBL document CHEMBL1125388, “New modified heterocyclic phenylalanine derivatives. Incorporation into potent inhibitors of human renin” (J Med Chem, 1992).

“And” between values parts separate entries of the source, which are not always exact repeats. Equal entries are not always repeated.

For orientation: IC50 means the concentration that gives 50% inhibition. As a reminder, the inhibition is the percentage by which the read-out fell short of the control.

The target of the first assay is T1, Renin (Homo sapiens, UniProt P00797).
T1 sequence (P00797 whole entry): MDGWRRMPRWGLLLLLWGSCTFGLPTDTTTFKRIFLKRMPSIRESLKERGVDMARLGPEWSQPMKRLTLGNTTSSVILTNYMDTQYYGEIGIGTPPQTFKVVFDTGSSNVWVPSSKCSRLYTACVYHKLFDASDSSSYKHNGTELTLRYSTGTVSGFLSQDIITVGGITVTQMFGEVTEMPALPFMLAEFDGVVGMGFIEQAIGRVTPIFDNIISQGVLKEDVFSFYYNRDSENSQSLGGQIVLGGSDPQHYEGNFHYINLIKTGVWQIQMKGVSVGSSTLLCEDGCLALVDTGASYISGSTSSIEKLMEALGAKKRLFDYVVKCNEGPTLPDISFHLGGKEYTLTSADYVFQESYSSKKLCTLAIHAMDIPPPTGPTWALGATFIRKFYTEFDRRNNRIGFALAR
Kind of assay: Inhibition of human recombinant renin. The method, boiled down: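 Recombinant human renin (0.05 GU/mL, set to generate 30-40 ng A1/mL per h) incubated with 20 μM human renin substrate stock, pH 5.7 phosphate buffer with BSA, EDTA and PMSF, 1% DMSO final, 37 °C for 1 h; 4 °C blank tubes. RIA (3 h room temperature, γ counting) against standard curve; IC50 reported.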
As to `CC(C)CC(NC(=O)[C@H](Cc1ccccc1)N1Cc2nccn2C1=O)C(=O)N[C@@H](CC1CCCCC1)C(O)C(=O)OC(C)C` (stereo not given in full), the half-maximal inhibitory concentration (IC50) was determined as 100 nM. For the compound `COC(=O)C(O)[C@H](CC1CCCCC1)NC(=O)C(CC(C)C)NC(=O)[C@H](Cc1ccccc1)N1Cc2ncccc2C1=O` (stereo not given in full), the half-maximal inhibitory concentration (IC50) was 207 nM. The same measure, in the same setting: with `CCC[C@H](NC(=O)[C@H](Cc1ccccc1)N1Cc2ccccc2C1=O)C(=O)N[C@@H](CC1CCCCC1)C(O)C(=O)OC(C)C` (stereo not given in full) the figure was 8.9 nM. Take `COC(=O)C(O)[C@H](CC1CCCCC1)NC(=O)C(Cc1cnc[nH]1)NC(=O)[C@H](Cc1ccccc1)N1Cc2ccccc2C1=O` (stereo not given in full): the concentration for half-maximal inhibition (IC50) amounted to 186 nM.

In the case of `COC(=O)C(O)[C@H](CC1CCCCC1)NC(=O)C(CC(C)C)NC(=O)[C@H](Cc1ccccc1)N1C(=O)c2cccc3cccc(c23)C1=O` (stereo not given in full), the 50% inhibitory concentration (IC50) worked out at 391 nM.

Turning to `COC(=O)C(O)[C@H](CC1CCCCC1)NC(=O)C(CC(C)C)NC(=O)[C@H](Cc1ccccc1)N1Cc2ccccc2C1=O` (stereo not given in full), the IC50 stood at 23 nM. `CC(C)CC(NC(=O)[C@H](Cc1ccccc1)N1CCCC1=O)C(=O)N[C@@H](CC1CCCCC1)C(O)C(=O)OC(C)C` (stereo not given in full): the IC50 came to 157 nM. As to `COC(=O)C(O)[C@H](CC1CCCCC1)NC(=O)C(CC(C)C)NC(=O)[C@H](Cc1ccccc1)NC(=O)OC(C)(C)C` (stereo not given in full), the IC50 was 8 nM and 24 nM.

As for `CCCC[C@H](NC(=O)[C@H](Cc1ccccc1)N1Cc2ccccc2C1=O)C(=O)N[C@@H](CC1CCCCC1)C(O)C(=O)OC(C)C` (stereo not given in full), the IC50 was determined as 16 nM. As for `CC(C)CC(NC(=O)[C@H](Cc1ccccc1)N1CC2CCCN2C1=O)C(=O)N[C@@H](CC1CCCCC1)C(O)C(=O)OC(C)C` (stereo not given in full), the IC50 was 141 nM. For `CC(C)CC(NC(=O)[C@H](Cc1ccccc1)N1Cc2cccc3cccc(c23)C1=O)C(=O)N[C@@H](CC1CCCCC1)C(O)C(=O)OC(C)C` (stereo not given in full), the half-inhibitory concentration (IC50) was 80 nM. Consider `CC(C)CC(NC(=O)[C@H](Cc1ccccc1)N1Cc2ccccc2C1=O)C(=O)N[C@@H](CC1CCCCC1)C(O)C(=O)OC(C)C` (stereo not given in full), for which the IC50 came to 36 nM.

A further assay has as its target T2, Renin (Homo sapiens) (UniProt P00797).
T2 sequence (whole entry): T1 sequence (P00797 whole entry)
As to the kind of experiment: Inhibition of human recombinant renin at 1 uM.
As for `COC(=O)C(O)[C@H](CC1CCCCC1)NC(=O)C(CC(C)C)NC(=O)[C@H](Cc1ccccc1)N1C(=O)c2ccccc2C1=O` (stereo not given in full), the inhibition stood at 45%. Take `COC(=O)C(O)[C@H](CC1CCCCC1)NC(=O)C(CC(C)C)NC(=O)[C@H](Cc1ccccc1)N1C(=O)OC(C)(C)C1C` (stereo not given in full): the inhibition came to 76%. The same measure, in the same setting: with `COC(=O)C(O)[C@H](CC1CCCCC1)NC(=O)C(CC(C)C)NC(=O)[C@H](Cc1ccccc1)N1CC(C)(C)OC1=O` (stereo not given in full) the figure was 86.4%.
